Experimental data published in ChEMBL document CHEMBL1250506, “Synthesis of novel sulfanilamide-derived 1,2,3-triazoles and their evaluation for antibacterial and antifungal activities” (2010).
≈ marks a conversion by molar mass, not a printed value.

Columns and labels:
Format in all cases: functional
Pseudomonas aeruginosa = assay: Antibacterial activity against Pseudomonas aeruginosa by twofold serial dilution technique
[1] = Antibacterial activity against Eberthella typhosa by twofold serial dilution technique
Bacillus subtilis = assay: Antibacterial activity against Bacillus subtilis ATCC 6633 by twofold serial dilution technique
Escherichia coli = assay: Antibacterial activity against Escherichia coli JM 109 by twofold serial dilution technique
Candida = assay: Antifungal activity against Candida mycoderma by twofold serial dilution technique
Method in brief: (§1)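 Two-fold serial dilution MIC in 96-well microtest plates. Test compounds from DMSO stocks, with fluconazole as reference. MIC read as the first well showing about 80% growth reduction versus the drug-free well.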

Shigella dysenteriae = assay: Antibacterial activity against Shigella dysenteriae by twofold serial dilution technique
Method in brief: (§2)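 MIC by two-fold broth dilution in 96-well plates following NCCLS. Compounds were dissolved in DMSO as stock, then diluted in Mueller-Hinton broth to 512 down to 0.5. Inoculum was bacterial suspension adjusted with sterile saline to 1 ×10⁵ CFU. Plates were incubated 37 °C for 24 h, with a DMSO-supplemented medium control at matching dilutions. Chloramphenicol was the reference.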

Candida albicans = assay: Antifungal activity against Candida albicans ATCC 76615 by twofold serial dilution technique; method in brief: as §1
Staphylococcus aureus [2] = assay: Antibacterial activity against methicillin-resistant Staphylococcus aureus N315 by twofold serial dilution technique; method in brief: as §2
Staphylococcus aureus [3] = assay: Antibacterial activity against Staphylococcus aureus ATCC 25923 by twofold serial dilution technique

Structure (SMILES)	MIC (Pseudomonas aeruginosa)	MIC [1]	MIC (Bacillus subtilis)	MIC (Escherichia coli)	MIC (Candida)	MIC (Shigella dysenteriae)	MIC (Candida albicans)	MIC (Staphylococcus aureus [2])	MIC (Staphylococcus aureus [3])
CCCCCCCCn1cc(CNS(=O)(=O)c2ccc(N)cc2)nn1	128 µg/mL (≈ 350 µM)	256 µg/mL (≈ 700 µM)	256 µg/mL (≈ 700 µM)	512 µg/mL (≈ 1400 µM)	512 µg/mL (≈ 1400 µM)	256 µg/mL (≈ 700 µM)	> 512 µg/mL	512 µg/mL (≈ 1400 µM)	> 512 µg/mL
Nc1ccc(S(=O)(=O)NCc2cn(Cc3ccc(F)cc3F)nn2)cc1	16 µg/mL (≈ 42.2 µM)	128 µg/mL (≈ 337 µM)	128 µg/mL (≈ 337 µM)	128 µg/mL (≈ 337 µM)	512 µg/mL (≈ 1350 µM)	16 µg/mL (≈ 42.2 µM)	256 µg/mL (≈ 675 µM)	128 µg/mL (≈ 337 µM)	64 µg/mL (≈ 169 µM)
CCCCCCCCCCCCCCCCn1cc(CNS(=O)(=O)c2ccc(N)cc2)nn1	64 µg/mL (≈ 134 µM)	128 µg/mL (≈ 268 µM)	256 µg/mL (≈ 536 µM)	256 µg/mL (≈ 536 µM)	> 512 µg/mL	128 µg/mL (≈ 268 µM)	> 512 µg/mL	512 µg/mL (≈ 1070 µM)	256 µg/mL (≈ 536 µM)
Nc1ccc(S(=O)(=O)NCc2cn(Cc3ccc(Cl)cc3)nn2)cc1	> 512 µg/mL	512 µg/mL (≈ 1360 µM)	> 512 µg/mL	> 512 µg/mL	> 512 µg/mL	> 512 µg/mL	> 512 µg/mL	> 512 µg/mL	512 µg/mL (≈ 1360 µM)
Nc1ccc(S(=O)(=O)NCc2cn(Cc3cccc(Cl)c3)nn2)cc1	512 µg/mL (≈ 1360 µM)	256 µg/mL (≈ 678 µM)	> 512 µg/mL	> 512 µg/mL	> 512 µg/mL	> 512 µg/mL	> 512 µg/mL	256 µg/mL (≈ 678 µM)	512 µg/mL (≈ 1360 µM)
Nc1ccc(S(=O)(=O)NCc2cn(Cc3ccccc3)nn2)cc1	512 µg/mL (≈ 1490 µM)	512 µg/mL (≈ 1490 µM)	> 512 µg/mL	> 512 µg/mL	> 512 µg/mL	512 µg/mL (≈ 1490 µM)	> 512 µg/mL	256 µg/mL (≈ 745 µM)	512 µg/mL (≈ 1490 µM)
Nc1ccc(S(=O)(=O)NCc2cn(Cc3ccc(F)cc3)nn2)cc1	128 µg/mL (≈ 354 µM)	256 µg/mL (≈ 708 µM)	> 512 µg/mL	256 µg/mL (≈ 708 µM)	> 512 µg/mL	128 µg/mL (≈ 354 µM)	> 512 µg/mL	> 512 µg/mL	128 µg/mL (≈ 354 µM)
Cc1cccc(Cn2cc(CNS(=O)(=O)c3ccc(N)cc3)nn2)c1	> 512 µg/mL	512 µg/mL (≈ 1430 µM)	512 µg/mL (≈ 1430 µM)	> 512 µg/mL	> 512 µg/mL	> 512 µg/mL	> 512 µg/mL	> 512 µg/mL	> 512 µg/mL
C#CCNS(=O)(=O)c1ccc(N)cc1	> 512 µg/mL	> 512 µg/mL	> 512 µg/mL	> 512 µg/mL	> 512 µg/mL	> 512 µg/mL	> 512 µg/mL	> 512 µg/mL	> 512 µg/mL
